Measured values from ChEMBL document CHEMBL1649384, “Synthesis and antiproliferative activity of novel symmetrical alkylthio- and alkylseleno-imidocarbamates” (Eur J Med Chem, 2011).

Tests used:
PC-3 [1] = test: Cytotoxicity against human PC3 cells after 72 hrs by CV method; assay type: functional; conditions: PC-3, 72 h
Procedure, shortened: (§1)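 Crystal violet check of the MTT data: eight concentrations between 0.01 and 100, with 72 h exposure. Cells were fixed in 4% formaldehyde for at least 20 min, then stained with 0.1% crystal violet for 30 min. GI₅₀ is the concentration halving growth relative to untreated controls.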

MCF7 [2] = test: Induction of apoptosis in human MCF7 cells assessed as accumulation at S phase at 15 uM after 24 hrs by DNA flow cytometric assay; assay type: functional
Procedure, shortened: (§2)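 Exponentially growing MCF-7 cells were given compound or vehicle, with camptothecin as positive control. Cells were fixed in 1% paraformaldehyde in PBS pH 7.4 on ice for 1 h, then in 70% ethanol at −20 °C for 30 min. They were stained with PI/RNase for 30 min at RT in the dark. DNA content was measured by flow cytometry as % of total cells. Mean ± SEM of three independent experiments, duplicate wells.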

HT-29 [3] = test: Cytotoxicity against human HT-29 cells after 72 hrs by CV method; assay type: functional; conditions: HT-29, 72 h; procedure, shortened: as §1
MCF7 [4] = test: Induction of apoptosis in human MCF7 cells assessed as accumulation at G0/G1 phase at 15 uM after 48 hrs by DNA flow cytometric assay; assay type: functional; procedure, shortened: as §2
MCF7 [5] = test: Induction of apoptosis in human MCF7 cells assessed as accumulation at subG1 phase at 15 uM after 24 hrs by DNA flow cytometric assay; assay type: functional; procedure, shortened: as §2
MCF7 [6] = test: Induction of apoptosis in human MCF7 cells assessed as accumulation at G0/G1 phase at 15 uM after 24 hrs by DNA flow cytometric assay; assay type: functional; procedure, shortened: as §2
PC-3 [7] = test: Cytotoxicity against human PC3 cells after 72 hrs by MTT assay; assay type: functional; conditions: PC-3, 72 h; for CC50: read-out: LC50 (the source's name)
Procedure, shortened: (§3)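 Cells seeded per well: Hep-G2 1×10⁴, HT-29 4×10³, K-562 4×10³, MCF-7 1.2×10⁴, MCF-10A 7×10³, PC-3 2×10³. MCF-10A were grown in supplemented MEBM at 37 °C, 5% CO₂. Five concentrations were tested between 0.01 and 100, with 72 h exposure. Formazan was read by A590. GI₅₀ was taken relative to untreated controls, from at least three independent experiments.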

MCF7 [8] = test: Induction of apoptosis in human MCF7 cells assessed as accumulation at S phase at 15 uM after 48 hrs by DNA flow cytometric assay; assay type: functional; procedure, shortened: as §2
[9] = Cytotoxicity against human MCF10A cells after 72 hrs by MTT assay; assay type: cell-based, MCF-10A; procedure, shortened: as §3
K562 = test: Cytotoxicity against human K562 cells after 72 hrs by MTT assay; assay type: functional; conditions: K562, 72 h; for CC50: read-out: LC50 (the source's name); procedure, shortened: as §3
MCF7 [10] = test: Induction of apoptosis in human MCF7 cells assessed as apoptotic cells at 15 uM after 24 hrs by TUNEL assay; assay type: functional
Procedure, shortened: (§4)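 TUNEL (Apo-Direct) on MCF-7 cells treated with compound or vehicle, with camptothecin as positive control. Cells were fixed in paraformaldehyde and then ethanol, labelled with FITC-dUTP for 1 h at 37 °C, counterstained with PI/RNase, and analysed by flow cytometry. Read-out is % apoptotic cells, mean ± SEM of three independent experiments in duplicate wells.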

HepG2 = test: Cytotoxicity against human HepG2 cells after 72 hrs by MTT assay; assay type: functional; conditions: HepG2, 72 h; procedure, shortened: as §3
MCF7 [11] = test: Induction of apoptosis in human MCF7 cells assessed as accumulation at G2/M phase at 15 uM after 48 hrs by DNA flow cytometric assay; assay type: functional; procedure, shortened: as §2
MCF7 [12] = test: Induction of apoptosis in human MCF7 cells assessed as accumulation at G2/M phase at 15 uM after 24 hrs by DNA flow cytometric assay; assay type: functional; procedure, shortened: as §2
HT-29 [13] = test: Cytotoxicity against human HT-29 cells after 72 hrs by MTT assay; assay type: functional; conditions: HT-29, 72 h; for CC50: read-out: LC50 (the source's name); procedure, shortened: as §3
MCF7 [14] = test: Cytotoxicity against human MCF7 cells after 72 hrs by MTT assay; assay type: functional; conditions: MCF7, 72 h; procedure, shortened: as §3
MCF7 [15] = test: Induction of apoptosis in human MCF7 cells assessed as accumulation at subG1 phase at 15 uM after 48 hrs by DNA flow cytometric assay; assay type: functional; procedure, shortened: as §2
MCF7 [16] = test: Induction of apoptosis in human MCF7 cells assessed as apoptotic cells at 15 uM after 48 hrs by TUNEL assay; assay type: functional; procedure, shortened: as §4

SMILES	Activity (MCF7 [2])	Activity (MCF7 [4])	Activity (MCF7 [5])	Activity (MCF7 [6])	GI50 (PC-3 [7])	TGI (PC-3 [7])	CC50 (PC-3 [7])	Activity (MCF7 [8])	GI50 (K562)	TGI (K562)	CC50 (K562)	Activity (MCF7 [10])	Activity (MCF7 [11])	Activity (MCF7 [12])	GI50 (HT-29 [13])	TGI (HT-29 [13])	CC50 (HT-29 [13])	GI50 (MCF7 [14])	TGI (MCF7 [14])	Activity (MCF7 [15])	further results
C[Se]/C(=N\C(=O)c1cccs1)NC(=O)c1cccs1	18.3%	35.25%	9.31%	45.32%	1.34 µM	63 µM	> 100 µM	25.21%	6.07 µM	> 100 µM	> 100 µM	29.35%	22.74%	23.85%	0.00034 µM	> 100 µM	> 100 µM	0.0034 µM	5.64 µM	14.14%	GI50 (PC-3 [1]): 0.63 µM; GI50 (HT-29 [3]): 9 µM; GI50 at 72 h ([9]; MCF10A cells): 9.26 µM; LC50 ([9]; mcf-10a, 72 h): 73.51 µM; TGI ([9]; mcf-10a, 72 h): 41.14 µM; GI50 (HepG2): 0.63 µM; TGI (HepG2): 1.5 µM; CC50 (HepG2; read-out: LC50 (the source's name)): 12.5 µM; LC50 (MCF7 [14]): > 100 µM; Activity (MCF7 [16]): 71.08%
CC[C@@]1(O)C(=O)OCc2c1cc1n(c2=O)Cc2cc3ccccc3nc2-1 [CAMPTOTHECIN]	10.4%	41.61%	10.92%	65.62%	0.06 µM	> 100 µM	> 100 µM	16.91%	0.06 µM	50.1 µM	> 100 µM	21.25%	15.15%	11.51%	0.05 µM	31.6 µM	31.6 µM	0.01 µM	0.16 µM	25.73%	Activity (MCF7 [16]): 71.45%
